Source: ChEMBL document CHEMBL4316599, “Synthesis, in vitro and in vivo biological evaluation of substituted 3-(5-imidazo[2,1-b]thiazolylmethylene)-2-indolinones as new potent anticancer agents” (Eur J Med Chem, 2019)

Assays:
Assay type in all cases: functional
[1] = tested on: Prostatic carcinoma cell; assay: Cytotoxicity against human prostate cancer cells after 48 hrs by SRB assay
Method in brief: (§1)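 NCI-60 screen: single-dose pass at 10^-5 M, then a five-concentration assay from 10^-9 to 10^-4 M (highest 100 μM). Exposure was 48 h under standard NCI protocols. GI50, TGI and LC50 were derived per cell line and averaged by subpanel. Repeated tests are the mean of two experiments.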

[2] = tested on: Breast carcinoma cell; assay: Cytotoxicity against human breast cancer cells after 48 hrs by SRB assay; method in brief: as §1
[3] = Cytotoxicity against human COLON cells after 48 hrs by SRB assay; method in brief: as §1
[4] = tested on: Ovarian carcinoma cell; assay: Cytotoxicity against human ovarian cancer cells after 48 hrs by SRB assay; method in brief: as §1
[5] = tested on: Melanoma cell line; assay: Cytotoxicity against human melanoma cells after 48 hrs by SRB assay; method in brief: as §1
[6] = tested on: CNS carcinoma cell; assay: Cytotoxicity against human CNS cancer cells after 48 hrs by SRB assay; method in brief: as §1
[7] = tested on: Renal cancer cell line; assay: Cytotoxicity against human renal cancer cells after 48 hrs by SRB assay; method in brief: as §1
[8] = tested on: NSCLC; assay: Cytotoxicity against human NSCLC cells after 48 hrs by SRB assay; method in brief: as §1
[9] = tested on: Leukemia cell; assay: Cytotoxicity against human leukemia cells after 48 hrs by SRB assay; method in brief: as §1
[10] = read-out: LC50 (the source's name)

SMILES | GI50 [1] [µM] | GI50 [2] [µM] | TGI [2] [µM] | GI50 [3] [µM] | TGI [3] [µM] | GI50 [4] [µM] | TGI [4] [µM] | GI50 [5] [µM] | TGI [5] [µM] | GI50 [6] [µM] | TGI [6] [µM] | GI50 [7] [µM] | TGI [7] [µM] | GI50 [8] [µM] | TGI [8] [µM] | GI50 [9] [µM] | other results
O=C1Nc2ccc(O)cc2/C1=C/c1c(-c2ccncc2)nc2sccn12 | 15 | 4.43 | 84.2 | 7.5 | 93 | 33.8 | 86.2 | 15.8 | 89.4 | 4.46 | 80.4 | 43 | 90.1 | 21.2 | 76.8 | 10.1 | CC50 [5, 10]: 99.1 µM; TGI [9]: 67.6 µM
COc1ccc2c(c1)/C(=C\c1c(OC)nc3sc(C)cn13)C(=O)N2 | 0.38 | 0.87 | 61.3 | 0.32 | 35.7 | 1.32 | 42.6 | 3.46 | 67.7 | 0.43 | 33.6 | 0.65 | 61.8 | 1.49 | 58.6 | 0.43 | TGI [1]: 52.8 µM; CC50 [3, 10]: 79.2 µM; LC50 (50% lethal concentration) [4]: 87.6 µM; CC50 [6, 10]: 85.4 µM; LC50 [8]: 88.9 µM
